Results from paper PMC7346850 (ACS infectious diseases, 2020).
“Also recorded” adds a separate entry of the source.

Columns and labels:
[1] = system: chloroquine-resistant P. falciparum Dd2 cells; test: Antiplasmodial dose-response, cell-based SYBR Green I assay, Dd2; parameters: species or system Plasmodium falciparum
Summary of the method: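 Chloroquine-resistant P. falciparum Dd2 cultures were tested in dose–response with a cell-based SYBR Green I growth assay to obtain EC50. Each reported value comes from three independent experiments.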

HepG2 cells = test: Cytotoxicity against HepG2; assay type: cell-based; details: Homo sapiens, HepG2, read-out: EC50 HepG2 cells

With COC(=O)[C@@H]1[C@H]2C[C@H]3c4[nH]c5ccccc5c4CCN3C[C@@H]2CC[C@@H]1O [Y, yohimbine] the “antiplasmodial activity (in words)” value ([1]; P. falciparum Dd2 cells) was “no antiplasmodial activities; also recorded: no antiplasmodial activity”, the EC50 ([1]; Plasmodium falciparum, DD2, read-out: EC50 Dd2 cells) was 76.7 ± 0.74 µM and the EC50 (HepG2 cells) was > 100 µM.
